Test results as given in ChEMBL document CHEMBL4706706, “Structure-activity relationship and mechanistic studies for a series of cinnamyl hydroxamate histone deacetylase inhibitors” (Bioorg Med Chem, 2021).
pIC50: −log10 of the molar value.

What was measured:
MCF7 = experiment: Cytotoxicity against human MCF7 cells assessed as reduction in cell viability measured after 72 hrs by MTT assay; type: functional, cell-based; conditions: MCF7, 72 h
Histone deacetylase 1 = Histone deacetylase 1 (Homo sapiens, UniProt Q13547); experiment: Inhibition of recombinant human full-length C-terminal FLAG/His-tagged HDAC1 (1 to 482 residues) expressed in baculovirus infected Sf9 insect cells using RHKK(Ac)AMC as substrate preincubated for 5 to 10 mins followed by substrate addition and measured after 2 hrs by fluorescence assay
[1] = target: T1, Protein deacetylase HDAC6 (Homo sapiens, UniProt Q9UBN7); experiment: Inhibition of recombinant human full-length N-terminal GST-tagged HDAC6 (1 to 1215 residues) expressed in baculovirus infected Sf9 insect cells using RHKK(Ac)AMC as substrate preincubated for 5 to 10 mins followed by substrate addition and measured after 2 hrs by fluorescence assay
T1 sequence (Q9UBN7 whole entry): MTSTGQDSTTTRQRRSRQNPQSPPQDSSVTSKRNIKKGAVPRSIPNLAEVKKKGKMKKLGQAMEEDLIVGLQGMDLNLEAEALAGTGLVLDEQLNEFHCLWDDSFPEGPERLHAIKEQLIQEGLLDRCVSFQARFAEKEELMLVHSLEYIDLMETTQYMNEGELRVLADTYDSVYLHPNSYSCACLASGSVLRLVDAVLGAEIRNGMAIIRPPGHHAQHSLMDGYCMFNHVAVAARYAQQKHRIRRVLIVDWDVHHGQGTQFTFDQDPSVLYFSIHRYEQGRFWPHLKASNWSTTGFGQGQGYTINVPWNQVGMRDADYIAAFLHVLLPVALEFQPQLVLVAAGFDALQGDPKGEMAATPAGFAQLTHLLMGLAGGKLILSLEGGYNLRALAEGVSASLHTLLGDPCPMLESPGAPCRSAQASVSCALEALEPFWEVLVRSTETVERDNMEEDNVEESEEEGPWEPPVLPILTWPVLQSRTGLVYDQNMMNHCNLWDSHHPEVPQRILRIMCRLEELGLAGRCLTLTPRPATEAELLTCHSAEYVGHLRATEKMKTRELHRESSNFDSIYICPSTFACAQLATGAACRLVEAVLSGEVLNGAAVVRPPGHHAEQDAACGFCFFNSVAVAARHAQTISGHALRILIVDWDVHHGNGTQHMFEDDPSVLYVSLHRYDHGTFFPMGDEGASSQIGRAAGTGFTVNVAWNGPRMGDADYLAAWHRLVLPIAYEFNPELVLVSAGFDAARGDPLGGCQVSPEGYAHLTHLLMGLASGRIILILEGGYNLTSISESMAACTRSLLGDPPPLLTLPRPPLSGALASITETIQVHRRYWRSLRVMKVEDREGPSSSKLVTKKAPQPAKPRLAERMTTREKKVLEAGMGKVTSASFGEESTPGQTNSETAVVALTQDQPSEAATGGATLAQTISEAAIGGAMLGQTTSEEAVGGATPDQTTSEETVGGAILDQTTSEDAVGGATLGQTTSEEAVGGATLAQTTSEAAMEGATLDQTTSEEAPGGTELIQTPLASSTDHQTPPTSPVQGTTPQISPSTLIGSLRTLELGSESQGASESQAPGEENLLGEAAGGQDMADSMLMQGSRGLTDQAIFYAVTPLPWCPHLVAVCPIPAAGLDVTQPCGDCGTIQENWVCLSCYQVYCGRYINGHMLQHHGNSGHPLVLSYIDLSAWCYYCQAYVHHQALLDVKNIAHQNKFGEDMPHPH

HCT-116 = experiment: Cytotoxicity against human HCT-116 cells assessed as reduction in cell viability measured after 72 hrs by MTT assay; type: functional, cell-based; conditions: HCT-116, 72 h
Homo sapiens = species on record: Homo sapiens; experiment: Selectivity index, ratio of IC50 for inhibition of recombinant human full-length C-terminal FLAG/His-tagged HDAC1 (1 to 482 residues) expressed in baculovirus infected Sf9 insect cells to IC50 for inhibition of recombinant human full-length N-terminal GST-tagged HDAC6 (1 to 1215 residues) expressed in baculovirus infected Sf9 insect cells
NAMALVA = experiment: Cytotoxicity against human NAMALVA cells assessed as reduction in cell viability measured after 72 hrs by MTT assay; type: functional, cell-based
[2] = target: Histone deacetylase (Homo sapiens) (UniProt Q13547+O15379+Q9UBN7+Q92769+Q9UQL6+Q8WUI4+Q9BY41+Q96DB2+P56524+Q9UKV0+Q969S8); experiment: Inhibition of HDAC in human HeLa cell nuclear extracts at 100 uM relative to control; type: subcellular; conditions: Nucleus
How it was run: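 Total HDAC activity measured with HeLa nuclear extract as enzyme source; single dose of 100 µM run in duplicate.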

Jurkat = experiment: Cytotoxicity against human Jurkat cells assessed as reduction in cell viability measured after 72 hrs by MTT assay; type: functional, cell-based

Sequence of Histone deacetylase 1 (Q13547 whole entry, the tested form may be a part): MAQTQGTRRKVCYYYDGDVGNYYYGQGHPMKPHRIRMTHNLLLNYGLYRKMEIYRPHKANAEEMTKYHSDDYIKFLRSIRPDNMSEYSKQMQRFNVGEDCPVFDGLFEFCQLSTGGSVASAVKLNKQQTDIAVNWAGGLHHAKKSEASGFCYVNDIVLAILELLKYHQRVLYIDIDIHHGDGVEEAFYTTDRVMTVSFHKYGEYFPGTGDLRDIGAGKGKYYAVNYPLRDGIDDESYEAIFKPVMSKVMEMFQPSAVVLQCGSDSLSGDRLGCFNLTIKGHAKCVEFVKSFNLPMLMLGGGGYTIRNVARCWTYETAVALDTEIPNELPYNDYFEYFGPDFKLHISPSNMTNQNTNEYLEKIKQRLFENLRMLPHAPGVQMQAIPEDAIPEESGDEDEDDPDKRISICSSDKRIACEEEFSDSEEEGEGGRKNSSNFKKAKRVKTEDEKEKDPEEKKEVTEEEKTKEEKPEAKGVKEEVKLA

Row | SMILES | pIC50 (MCF7) | pIC50 (Histone deacetylase 1) | pIC50 [1] | pIC50 (HCT-116) | Ratio IC50 (Homo sapiens) | pIC50 (NAMALVA) | inhibition [2] | pIC50 (Jurkat)
1 | O=C(Nc1ccc(Cl)cc1)Nc1ccc(C(=O)NO)cc1 | < 4.30 | 5.88 | 7.68 | < 4.30 | 64 | 6.06 | 92% | 5.97
2 | O=C(CCc1ccc(NC(=O)Nc2ccc(Cl)cc2)cc1)NO | < 4.30 | 6.03 | 6.98 | 4.75 | 9 | 6.43 | 98% | 6.39
